# Source: ChEMBL document CHEMBL3808340, “Development of Novel 1,2,3,4-Tetrahydroquinoline Scaffolds as Potent NF-κB Inhibitors and Cytotoxic Agents” (ACS Med Chem Lett, 2016)
# How the values were obtained:
# RAW264.7 = assay: Inhibition of LPS-induced NFkappaB (unknown origin) transcriptional activity expressed in mouse RAW264.7 cells at 100 uM incubated for 16 hrs by SEAP based reporter gene assay relative to control; type: cell-based
# [1] = Inhibition of LPS-induced NFkappaB (unknown origin) transcriptional activity expressed in mouse RAW264.7 cells incubated for 16 hrs by SEAP based reporter gene assay; type: cell-based; conditions: RAW264.7, 16 h
# Homo sapiens [2] = species: Homo sapiens; assay: Potency index, ratio of PDTC IC50 to compound IC50 for LPS-induced NFkappaB (unknown origin) transcriptional activity expressed in mouse RAW264.7 cells; type: cell-based
# Homo sapiens [3] = species: Homo sapiens; assay: Potency index, ratio of KL-1156 IC50 to compound IC50 for LPS-induced NFkappaB (unknown origin) transcriptional activity expressed in mouse RAW264.7 cells; type: cell-based
# NCI-H23 = assay: Cytotoxicity against human NCI-H23 cells after 72 hrs by sulforhodamine B assay; type: functional; conditions: NCI-H23, 72 h
# How it was run: (§1)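 Sulforhodamine B staining following the NCI (USA) protocol was used to estimate cell number indirectly in six human cancer lines. GI50 is the concentration giving a 50% decrease in net cell growth, reported as the mean of three experiments.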
# ACHN = assay: Cytotoxicity against human ACHN cells after 72 hrs by sulforhodamine B assay; type: functional; how it was run: as §1
# MDA-MB-231 = assay: Cytotoxicity against human MDA-MB-231 cells after 72 hrs by sulforhodamine B assay; type: functional; conditions: MDA-MB-231, 72 h; how it was run: as §1
# [4] = Cytotoxicity against human PC3 cells after 72 hrs by sulforhodamine B assay; type: functional; conditions: PC-3, 72 h; how it was run: as §1
# [5] = Cytotoxicity against human NUGC3 cells after 72 hrs by sulforhodamine B assay; type: functional; conditions: NUGC-3, 72 h; how it was run: as §1
# [6] = Cytotoxicity against human HCT15 cells after 72 hrs by sulforhodamine B assay; type: functional; conditions: HCT-15, 72 h; how it was run: as §1
IC50 [1] [µM],Compound,inhibition (RAW264.7) [%],Ratio IC50 (Homo sapiens [2]),Ratio IC50 (Homo sapiens [3]),GI50 (NCI-H23) [µM],GI50 (ACHN) [µM],GI50 (MDA-MB-231) [µM],GI50 [4] [µM],GI50 [5] [µM],GI50 [6] [µM]
1.4,O=C(Nc1ccccc1O)C1CCc2ccccc2N1C(=O)c1ccccc1 (stereo not given),> 100,26,37,3.49,4.26,4.21,5.69,3.78,3.83
2.7,O=C(Nc1ccccc1C(F)(F)F)C1CCc2ccccc2N1C(=O)c1ccc(Cl)cc1 (stereo not given),92,13,19,0.307,0.824,0.533,0.786,0.551,0.839
29,O=C(Nc1cc(C(F)(F)F)cc(C(F)(F)F)c1)C1CCc2ccccc2N1C(=O)c1ccccc1 (stereo not given),66,–,–,2.13,2.92,2.43,3.5,1.68,3.54
68,O=C(Nc1ccc(C(F)(F)F)cc1)C1CCc2ccccc2N1 (stereo not given),79,–,–,25.8,25,24.2,20.3,18.6,17.6
27,CCCCCCCCC(=O)N1c2ccccc2CCC1C(=O)Nc1ccccc1C(F)(F)F (stereo not given),63,–,–,4.22,8.33,3.35,4.32,6.18,7.7
0.9,O=C(Nc1ccccc1C(F)(F)F)C1CCc2ccccc2N1C(=O)c1ccccc1Cl (stereo not given),82,41,58,2.15,3.9,2.53,5.14,2.73,4.22
20,O=C(Nc1ccccc1O)C1CCc2ccccc2N1C(=O)c1ccccc1Cl (stereo not given),78,–,–,46.9,44.2,47.4,60,36.8,44.9
27,O=C(Nc1cc(C(F)(F)F)cc(C(F)(F)F)c1)C1CCc2ccccc2N1C(=O)c1cccc(Cl)c1 (stereo not given),68,–,–,0.42,0.813,1.19,1.05,0.56,0.625

# Further lines, the compound ahead of its results:
Compound,IC50 [1] [µM],inhibition (RAW264.7) [%],Ratio IC50 (Homo sapiens [2]),Ratio IC50 (Homo sapiens [3]),GI50 (NCI-H23) [µM],GI50 (ACHN) [µM],GI50 (MDA-MB-231) [µM],GI50 [4] [µM],GI50 [5] [µM],GI50 [6] [µM]
O=C(Nc1ccccc1C(F)(F)F)C1CCc2ccccc2N1C(=O)c1cccc(Cl)c1 (stereo not given),0.7,90,53,75,0.292,0.526,0.288,0.729,0.754,0.797
O=C(Nc1ccccc1O)C1CCc2ccccc2N1C(=O)c1cccc(Cl)c1 (stereo not given),78,58,–,–,11.6,17.2,10.6,23.3,11,23.1
O=C(Nc1ccccc1O)C1CCc2ccccc2N1C(=O)c1ccc(Cl)cc1 (stereo not given),20,82,–,–,19.2,19.6,19.6,25.1,13.4,20.2
O=C(Nc1cc(C(F)(F)F)cc(C(F)(F)F)c1)C1CCc2ccccc2N1C(=O)c1ccc(Cl)cc1 (stereo not given),20,92,–,–,0.889,2.57,2,4.23,1.66,2.22
O=C(Nc1ccccc1)C1CCc2ccccc2N1 (stereo not given),60,85,–,–,97.1,72.9,108,110,59,109
O=C(Nc1ccccc1C(F)(F)F)C1CCc2ccccc2N1 (stereo not given),26,> 100,–,–,56.8,57.6,45.5,53.3,39.3,40.4
CC(=O)N1c2ccccc2CCC1C(=O)Nc1cc(C(F)(F)F)cc(C(F)(F)F)c1 (stereo not given),23,85,–,–,> 70,> 70,> 70,> 70,> 70,> 70
CCC(=O)N1c2ccccc2CCC1C(=O)Nc1cc(C(F)(F)F)cc(C(F)(F)F)c1 (stereo not given),20,91,–,–,7.82,7.72,7.28,8.54,7.22,7.62
O=C(Nc1ccc(O)cc1)C1CCc2ccccc2N1 (stereo not given),65,64,–,–,> 100,> 100,> 100,> 100,> 100,> 100
CCCC(=O)N1c2ccccc2CCC1C(=O)Nc1cc(C(F)(F)F)cc(C(F)(F)F)c1 (stereo not given),20,88,–,–,15,13.9,15.2,18.6,14.4,21.9
O=C(Nc1ccccc1O)C1CCc2ccccc2N1 (stereo not given),83,57,–,–,2.23,3.99,5.26,4.31,2.68,5.61
